Series [1] deals with Matrix metalloproteinase-9 (Homo sapiens, UniProt P14780). The series is described as follows: Inhibition of human full length MMP9 using Mca-Pro-Leu-Gly-Leu-Dpa(Dnp)-Ala-Arg-NH2 as substrate measured up to 120 mins by fluorescence assay. The procedure, abridged:
(§1)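 Recombinant full-length human enzyme activated with APMA, used at 0.1 nM final in 50 mM Tris/HCl pH 7.5, 10 mM CaCl2, 150 mM NaCl, 0.05% Brij-35. Inhibitor added from DMSO (e.g., 1 nM to 30 μM). Activity read as initial slope of fluorescence rise from cleavage of an internally quenched fluorogenic substrate; IC50 derived.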

For series [2], the target named is 72 kDa type IV collagenase (Homo sapiens, UniProt P08253). The series is described as follows: Inhibition of human full length MMP2 using Mca-Pro-Leu-Gly-Leu-Dpa(Dnp)-Ala-Arg-NH2 as substrate measured up to 120 mins by fluorescence assay. An outline of the steps: as §1
The target of series [3] is T1, Interstitial collagenase (Homo sapiens, UniProt P03956).
T1 sequence (P03956 whole entry): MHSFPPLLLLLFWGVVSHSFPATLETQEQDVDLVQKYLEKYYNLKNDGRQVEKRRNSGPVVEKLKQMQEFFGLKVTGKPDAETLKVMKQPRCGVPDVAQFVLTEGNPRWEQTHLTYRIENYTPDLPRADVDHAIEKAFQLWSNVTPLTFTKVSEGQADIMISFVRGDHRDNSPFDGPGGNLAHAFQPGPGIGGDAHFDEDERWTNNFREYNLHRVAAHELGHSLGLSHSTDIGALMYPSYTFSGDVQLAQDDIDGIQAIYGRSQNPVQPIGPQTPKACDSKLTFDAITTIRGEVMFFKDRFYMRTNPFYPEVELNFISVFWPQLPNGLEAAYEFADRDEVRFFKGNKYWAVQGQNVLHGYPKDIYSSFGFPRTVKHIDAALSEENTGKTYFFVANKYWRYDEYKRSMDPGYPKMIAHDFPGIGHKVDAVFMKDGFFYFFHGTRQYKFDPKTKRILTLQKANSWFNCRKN
The series is described as follows: Inhibition of MMP1 (unknown origin).

In series [4] the test system is Plasma. The series is described as follows: Metabolic stability in rat plasma at 60 Mbq up to 2 hrs by UPLC analysis. It is filed as ADME, cell-free. The procedure, abridged: (§2)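 About 60 MBq formulated 18F-tracer (5% ethanol in PBS) added to ~0.5 mL plasma, split into six aliquots. Zero-time sample quenched immediately with methanol; others incubated at 37 °C with shaking and quenched with ice-cold methanol at 5, 30, 60, 90, 120 min. Proteins removed by centrifugation at 10000g, 10 min; supernatants analysed by UPLC.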

A short description of series [5]: Drug uptake in C57BL/6 mouse urinary bladder at 5.3 MBq, iv by PET/CT imaging. It is filed as ADME, organism-based. As to conditions: in vivo; call rule not given here. An outline of the steps:
(§3)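 Single C57BL/6 mouse, 5.3 MBq 18F-tracer via tail vein, isoflurane 2−3% in oxygen/air, body kept at 37 °C. Small-animal PET/CT, two-bed static acquisition: anterior 8−22 min, posterior 23−38 min post-injection; images averaged 8−38 min.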

The subject of series [6] is Plasma. The series is described as follows: Metabolic stability in human plasma at 60 Mbq up to 2 hrs by UPLC analysis. It is filed as ADME, cell-free. The procedure, abridged: as §2
Series [7] deals with Bone. The series is described as follows: Drug uptake in C57BL/6 mouse bone at 5.3 MBq, iv by PET/CT imaging. The series is classed as ADME, organism-based, Bone element. As to conditions: in vivo. The procedure, abridged:
as §3

Series [8] has as its system Blood. The series is described as follows: Drug metabolism in C57BL/6 mouse blood assessed as compound remaining at 650 MBq/mL after 15 to 60 mins by UPLC analysis. The series is classed as ADME, tissue-based. The procedure, abridged:
(§4)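 C57BL/6 mice given 150 μL of 650 MBq/mL (17.5 mCi/mL) 18F-labelled tracer each; killed by decapitation at 15, 30 and 60 min post-injection. Blood and urine collected, proteins precipitated with twice the volume of ice-cold acetonitrile, centrifuged; supernatants analysed by radio-UPLC for intact tracer versus metabolites.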

The nature of series [9]: Drug excretion in C57BL/6 mouse urine at 650 MBq/mL after 15 to 60 mins by UPLC analysis. It is filed as ADME, tissue-based. As to conditions: in the assay text read “after 60 mins” for “after 15 to 60 mins”, read-out: Drug excretion. An outline of the steps: as §4

pIC50: −log10 of the molar value.

72 kDa type IV collagenase, sequence (P08253 whole entry): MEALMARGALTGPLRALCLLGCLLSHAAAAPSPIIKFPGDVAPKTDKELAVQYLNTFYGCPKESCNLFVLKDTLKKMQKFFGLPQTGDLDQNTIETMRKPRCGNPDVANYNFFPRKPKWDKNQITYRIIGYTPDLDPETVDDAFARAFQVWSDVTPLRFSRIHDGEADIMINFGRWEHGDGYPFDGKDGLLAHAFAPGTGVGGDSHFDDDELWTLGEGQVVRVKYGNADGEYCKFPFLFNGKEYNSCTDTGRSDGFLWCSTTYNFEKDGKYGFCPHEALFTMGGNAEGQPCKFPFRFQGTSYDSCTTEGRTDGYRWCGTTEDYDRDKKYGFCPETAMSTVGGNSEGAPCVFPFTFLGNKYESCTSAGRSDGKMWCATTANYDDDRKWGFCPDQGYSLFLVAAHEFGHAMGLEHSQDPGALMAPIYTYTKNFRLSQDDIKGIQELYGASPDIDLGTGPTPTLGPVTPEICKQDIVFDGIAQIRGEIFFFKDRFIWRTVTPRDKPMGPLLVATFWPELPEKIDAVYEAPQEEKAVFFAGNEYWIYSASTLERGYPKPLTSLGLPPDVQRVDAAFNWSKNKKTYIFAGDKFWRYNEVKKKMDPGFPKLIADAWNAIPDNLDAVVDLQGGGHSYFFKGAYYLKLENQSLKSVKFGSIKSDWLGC
Matrix metalloproteinase-9, sequence (P14780 whole entry): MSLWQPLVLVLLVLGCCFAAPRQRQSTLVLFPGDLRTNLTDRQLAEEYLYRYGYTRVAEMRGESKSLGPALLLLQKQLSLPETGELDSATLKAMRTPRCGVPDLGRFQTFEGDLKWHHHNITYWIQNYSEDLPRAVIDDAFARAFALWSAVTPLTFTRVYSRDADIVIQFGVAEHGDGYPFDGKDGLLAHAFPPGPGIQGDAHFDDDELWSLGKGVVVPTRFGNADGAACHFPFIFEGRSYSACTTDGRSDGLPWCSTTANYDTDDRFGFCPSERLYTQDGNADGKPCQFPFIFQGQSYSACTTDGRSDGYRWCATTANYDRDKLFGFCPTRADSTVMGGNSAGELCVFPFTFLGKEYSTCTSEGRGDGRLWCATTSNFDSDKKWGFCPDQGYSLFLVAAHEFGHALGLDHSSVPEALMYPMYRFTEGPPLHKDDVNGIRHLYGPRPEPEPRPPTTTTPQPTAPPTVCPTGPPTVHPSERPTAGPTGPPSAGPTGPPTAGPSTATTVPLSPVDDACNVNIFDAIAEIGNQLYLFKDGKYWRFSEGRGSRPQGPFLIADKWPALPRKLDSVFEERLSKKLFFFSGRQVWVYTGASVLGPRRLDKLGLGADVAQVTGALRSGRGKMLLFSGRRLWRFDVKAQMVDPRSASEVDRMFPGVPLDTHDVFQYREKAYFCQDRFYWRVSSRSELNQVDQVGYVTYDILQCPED

For the compound `O=C(Nc1ccc(S(=O)(=O)N[C@H](Cc2c[nH]c3ccccc23)C(=O)O)cc1)c1ccc(Br)cc1`, the values for the pIC50 in series [1], in [2] and in [3] were 9.00, 9.05 and less than 6.00, respectively.

As for `COc1ccc(-c2ccc(S(=O)(=O)N[C@H](Cc3c[nH]c4ccccc34)C(=O)O)cc2)cc1`, the pIC50 is 7.55 in series [1] and 8.32 in series [2].

Take `O=C(Nc1ccc(S(=O)(=O)N[C@H](Cc2c[nH]c3ccccc23)C(=O)O)cc1)c1ccc(OC(F)(F)F)cc1`: the pIC50 in series [1] is 7.68; in series [2], 8.32.

In the case of `O=C(Nc1ccc(S(=O)(=O)N[C@H](Cc2c[nH]c3ccccc23)C(=O)O)cc1)c1ccc(F)cc1`, the values for the pIC50 in series [1], in series [2] and in [3] were 8.15, 8.74 and less than 6.00, respectively.

For `O=C(Nc1ccc(S(=O)(=O)N[C@H](Cc2c[nH]c3ccccc23)C(=O)O)cc1)c1ccc(I)cc1`, the pIC50 is 8.96 in [1] and more than 9.00 in series [2].

As to `COc1ccc(C(=O)Nc2ccc(S(=O)(=O)N[C@H](Cc3c[nH]c4ccccc34)C(=O)O)cc2)cc1`, the figures for the pIC50 in [1] and in series [2] were 7.96 and more than 9.00, respectively.

Consider `CC(C)Oc1ccc(C(=O)Nc2ccc(S(=O)(=O)N[C@H](Cc3c[nH]c4ccccc34)C(=O)O)cc2)cc1`, for which the pIC50 was 7.01 in series [1] and more than 9.00 in series [2].

Take `CC(C)COc1ccc(C(=O)Nc2ccc(S(=O)(=O)N[C@H](Cc3c[nH]c4ccccc34)C(=O)O)cc2)cc1`: the pIC50 in [1] is 6.34; in series [2], more than 9.00.

As to `O=C(Nc1ccc(S(=O)(=O)N[C@H](Cc2c[nH]c3ccccc23)C(=O)O)cc1)c1ccnc(F)c1`, the pIC50 is 7.11 in series [1] and 7.85 in series [2].

Regarding `O=C(Nc1ccc(S(=O)(=O)N[C@H](Cc2c[nH]c3ccccc23)C(=O)O)cc1)c1ccc(F)nc1`, the pIC50 in series [1] was 7.77; in series [2] it was 8.15; in series [3], less than 6.00.

Regarding `O=C(Nc1ccc(S(=O)(=O)N[C@H](Cc2c[nH]c3ccccc23)C(=O)O)cc1)c1cccnc1F`, the pIC50 is less than 6.00 in [1] and 6.85 in series [2].

Regarding `O=C(Nc1ccc(S(=O)(=O)N[C@H](Cc2c[nH]c3ccccc23)C(=O)O)cc1)c1cc(F)ccn1`, the pIC50 was 7.42 in series [1] and 8.28 in series [2].

For the compound `O=C(O)[C@@H](Cc1c[nH]c2ccccc12)NS(=O)(=O)c1ccc(-c2ccc(Cl)cc2)cc1`, the pIC50 is 6.64 in series [1] and 8.24 in series [2].

`COc1ccc(Oc2ccc(S(=O)(=O)N[C@H](Cc3c[nH]c4ccccc34)C(=O)O)cc2)cc1`: the values for the pIC50 in [1] and in series [2] were 7.00 and 8.44, respectively.

As for `O=C(Nc1ccc(S(=O)(=O)N[C@H](Cc2c[nH]c3ccccc23)C(=O)O)cc1)c1ccc([18F])cc1`, the Stability entry in series [4] and in series [6] was “Stable” in each case. For the same compound, the Drug uptake result in series [5] is “Active”; in series [7], “Not Active”. Besides, in series [8], the Drug metabolism entry was “Not Active”. Also, the dose excreted in series [9] was determined as 85%.

Broadly, the pIC50 is the negative decadic logarithm of the IC50, by convention in mol/L. Higher therefore signals a low IC50.

The values are drawn from ChEMBL document CHEMBL2385031, “Design, synthesis, and initial evaluation of a high affinity positron emission tomography probe for imaging matrix metalloproteinases 2 and 9” (J Med Chem, 2013).
